From ChEMBL document CHEMBL1130393, “Antitumor agents. 178. Synthesis and biological evaluation of substituted 2-aryl-1,8-naphthyridin-4(1H)-ones as antitumor agents that inhibit tubulin polymerization” (J Med Chem, 1997)

Legend:
HCT-116 = test: In vitro antitumor activity against HCT116 tumor cell lines; type: functional; conditions: Homo sapiens
CAKI-1 = test: In vitro antitumor activity against CAKI-1 tumor cell lines; type: functional; conditions: Homo sapiens
[1] = system: Panel ovarian (Carcinoma cell lines); test: log molar concentration required to cause total growth inhibition of ovarian tumor cell lines; type: functional; conditions: Homo sapiens, read-out: Log TGI (converted)
Outline: (§1)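 TGI from the NCI 60 human tumor cell line in vitro screen: log of the molar drug concentration causing total growth inhibition, reported for the named cell panel.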

SK-MEL-5 = test: In vitro antitumor activity against SK-MEL-5 tumor cell lines; type: functional; conditions: Homo sapiens
MDA-N = test: In vitro antitumor activity against MDA-N tumor cell lines; type: functional; conditions: Homo sapiens
[2] = system: Panel colon (Carcinoma cell lines); test: log molar concentration required to cause total growth inhibition of colon tumor cell lines; type: functional; conditions: Homo sapiens, read-out: Log TGI (converted); outline: as §1
NSCLC = test: log molar concentration required to cause total growth inhibition of non-small cell lung tumor cell lines; type: functional; conditions: Homo sapiens, read-out: Log TGI (converted); outline: as §1
MDA-MB-435 = test: In vitro antitumor activity against MDA-MB-435 NCI 's human tumor cell lines; type: functional
[3] = system: Panel prostate (Carcinoma cell lines); test: log molar concentration required to cause total growth inhibition of prostate tumor cell lines; type: functional; conditions: Homo sapiens, read-out: Log TGI (converted); outline: as §1
Tubulin (Bos taurus) = Tubulin (Bos taurus) (UniProt Q6B856+Q862L2+Q862F3); test: Inhibition of radiolabeled colchicine binding to tubulin; type: protein assay; set-up: concentration or dose not given beside the values; conditions: concentration not given here
Outline: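 Measured by DEAE-cellulose filter binding. The 0.1 mL mixture held bovine brain tubulin 1.0 µM, 1.0 M monosodium glutamate (pH 6.6), 1 mM MgCl2, 0.1 mM GTP, 5.0 µM [3H]colchicine, 5% DMSO and inhibitor at 5.0 µM. It was incubated 20 min at 37 °C, filtered through two DEAE-cellulose papers, washed with water and counted by liquid scintillation.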

Leukemic tumor cell line = test: (§2) log molar concentration required to cause total growth inhibition of leukemic tumor cell lines; type: functional; conditions: Homo sapiens, read-out: Log TGI (converted); outline: as §1
Tumor Cell line [4] = test: log molar concentration required to cause total growth inhibition of NCI 's human tumor cell lines; type: functional; conditions: read-out: Log TGI (converted)
Outline: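 NCI 60 human tumor cell line in vitro screen. TGI is the log molar concentration giving total growth inhibition, calculated from all cell lines tested.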

[5] = system: Panel CNS (Carcinoma cell lines); test: log molar concentration required to cause total growth inhibition of CNS cancer tumor cell lines; type: functional; conditions: Homo sapiens, read-out: Log TGI (converted); outline: as §1
NCI-H460 = test: In vitro antitumor activity against NCI-H460 tumor cell lines; type: functional; conditions: Homo sapiens
PC-3 = test: In vitro antitumor activity against PC-3 tumor cell lines; type: functional; conditions: Homo sapiens
[6] = system: Panel breast (Carcinoma cell lines); test: log molar concentration required to cause total growth inhibition of breast tumor cell lines; type: functional; conditions: Homo sapiens, read-out: Log TGI (converted); outline: as §1
U-251 = test: In vitro antitumor activity against U-251 tumor cell lines; type: functional; conditions: Homo sapiens
OVCAR-3 = test: In vitro antitumor activity against OVCAR-3 tumor cell lines; type: functional; conditions: Homo sapiens
[7] = system: Panel renal (Carcinoma cell lines); test: log molar concentration required to cause total growth inhibition of renal tumor cell lines; type: functional; conditions: Homo sapiens, read-out: Log TGI (converted); outline: as §1
SF-295 = test: In vitro antitumor activity against SF-295 tumor cell lines; type: functional; conditions: Homo sapiens
Tubulin = Tubulin (Bos taurus, UniProt Q6B856+Q862L2+Q862F3); test: Inhibition of tubulin polymerization; type: functional
Tumor Cell line [8] = test: (§3) In vitro antitumor activity against NCI 's human tumor cell lines; type: functional; conditions: read-out: Average log GI50 (converted)
Outline: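 NCI in vitro screen of 60 human tumor cell lines. […] The value is calculated from all cell lines tested.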

Melanoma tumor cell line [9] = test: log molar concentration required to cause total growth inhibition of melanomic tumor cell lines; type: functional; conditions: Homo sapiens, read-out: Log TGI (converted); outline: as §1
HL-60 = test: In vitro antitumor activity against HL-60(TB) tumor cell lines; type: functional; conditions: Homo sapiens
Tumor Cell line [10] = test: as §3; type: functional
Outline: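 Tested in the NCI 60 human tumor cell line in vitro screen. […] The value is calculated from all cell lines tested, as an average log GI50.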

[11] = system: Panel CNS (Carcinoma cell lines); test: log molar concentration required to cause total growth inhibition of CNS cancer cell lines; type: functional; conditions: Homo sapiens, read-out: Log TGI (converted); outline: as §1
leukaemia cell line = test: as §2; type: functional; conditions: Homo sapiens, read-out: Log TGI (converted); outline: as §1
Melanoma tumor cell line [12] = test: log molar concentration required to cause total growth inhibition of melanomicell lines; type: functional; conditions: Homo sapiens, read-out: Log TGI (converted); outline: as §1

## Cc1ccnc2nc(-c3cccc(Cl)c3)cc(O)c12
HCT-116
  GI50: 0.0158 µM
CAKI-1
  GI50: 0.0331 µM
[1]
  TGI: 27.5 µM
SK-MEL-5
  GI50: 0.0417 µM
MDA-N
  GI50: 0.0118 µM
[2]
  TGI: 12 µM
NSCLC
  TGI: 100 µM
MDA-MB-435
  GI50: < 0.01 µM
[3]
  TGI: 2.34 µM
Tubulin (Bos taurus)
  inhibition: 32%
Leukemic tumor cell line
  TGI: 100 µM
Tumor Cell line [4]
  TGI: 25.7 µM
[5]
  TGI: 18.2 µM
NCI-H460
  GI50: 0.0389 µM
PC-3
  GI50: 0.0155 µM
[6]
  TGI: 0.813 µM
U-251
  GI50: 0.0525 µM
OVCAR-3
  GI50: 0.0316 µM
[7]
  TGI: 69.2 µM
SF-295
  GI50: 0.0407 µM
Tubulin
  IC50: 1 µM
Tumor Cell line [8]
  GI50: 0.158 µM
Melanoma tumor cell line [9]
  TGI: 70.8 µM
HL-60
  GI50: < 0.01 µM

## COc1cc([C@@H]2c3cc4c(cc3[C@H](O)[C@H]3COC(=O)[C@H]23)OCO4)cc(OC)c1OC [PODOFILOX]
Tubulin (Bos taurus)
  inhibition: 76%
Tumor Cell line [10]
  average log GI50: -7.54 M

## Cc1cnc2[nH]c(-c3cccc(Cl)c3)cc(=O)c2c1
HCT-116
  GI50: 0.0302 µM
CAKI-1
  GI50: 0.0427 µM
[1]
  TGI: 15.8 µM
SK-MEL-5
  GI50: 0.0708 µM
MDA-N
  GI50: > 100 µM
[11]
  TGI: 1.91 µM
[2]
  TGI: 9.55 µM
NSCLC
  TGI: 44.7 µM
MDA-MB-435
  GI50: < 0.01 µM
[3]
  TGI: > 100 µM
Tubulin (Bos taurus)
  inhibition: 33%
Leukaemia cell line
  TGI: 72.4 µM
Tumor Cell line [4]
  TGI: 30.9 µM
NCI-H460
  GI50: 0.0501 µM
PC-3
  GI50: > 100 µM
[6]
  TGI: 12.9 µM
U-251
  GI50: 0.0692 µM
OVCAR-3
  GI50: 0.0224 µM
[7]
  TGI: 87.1 µM
SF-295
  GI50: 0.0251 µM
Tubulin
  IC50: 0.72 µM
Tumor Cell line [8]
  GI50: 0.269 µM
Melanoma tumor cell line [12]
  TGI: 47.9 µM
HL-60
  GI50: 0.0309 µM
